Assay outcomes as filed in PubChem.
Only some compounds are listed: those with a hit (about 4.8% of all), similar ones and a draw of the others.
PAFAH1B2 FP inh: PAFAH1B2 (human) inhibition; recombinant PAFAH1B2, FP-rhodamine activity probe, fluorescence polarization; 1.2% of 340,000 active; inhibition, % at 3.39 µM;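 active = inhibition above the mean of all tested compounds plus 3 SD, cut at about 24% in these data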;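 also: 0% = enzyme with DMSO and 100% = wells lacking PAFAH1B2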
Target sequence (P68402 whole entry, looked up): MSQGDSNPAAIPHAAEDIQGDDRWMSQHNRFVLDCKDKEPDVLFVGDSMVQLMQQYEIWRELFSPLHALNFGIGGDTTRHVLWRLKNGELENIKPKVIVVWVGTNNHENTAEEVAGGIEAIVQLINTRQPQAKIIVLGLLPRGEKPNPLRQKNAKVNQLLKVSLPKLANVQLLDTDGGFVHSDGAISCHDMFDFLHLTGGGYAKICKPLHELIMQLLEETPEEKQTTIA
pPAFAH inh: pPAFAH (human) enzyme inhibition; inhibition, % at 3.39 µM; recombinant pPAFAH, FP-rhodamine probe fluorescence polarization; Q13093; 1.5% of 330,000 active; AID 463082;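 active = inhibition above the mean inhibition across the screen plus 3 SD, cut at about 25% in these data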;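 also: inhibitors block binding of the rhodamine activity-based probe so polarization drops; 0% = enzyme with DMSO and 100% = wells lacking pPAFAH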
PAFAH1B3 FP inh: inhibitors of human PAFAH1B3 | Q15102 | recombinant PAFAH1B3, FP-rhodamine probe, fluorescence polarization | inhibition, % at 3.39 µM | 0.28% of 340,000 active;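 active = inhibition above the screen-wide average of all tested compounds plus 3 SD, cut at about 25% in these data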;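 also: 0% = enzyme with DMSO only and 100% = wells lacking PAFAH1B3 protein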
Target sequence (Q15102 whole entry, looked up): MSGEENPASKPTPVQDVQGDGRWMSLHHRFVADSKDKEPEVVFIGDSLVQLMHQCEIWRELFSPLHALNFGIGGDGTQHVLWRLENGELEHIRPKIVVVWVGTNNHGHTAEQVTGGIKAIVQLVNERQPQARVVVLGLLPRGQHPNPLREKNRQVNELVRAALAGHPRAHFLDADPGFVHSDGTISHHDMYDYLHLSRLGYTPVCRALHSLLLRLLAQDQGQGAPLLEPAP
UCH37 inh: blocks the human deubiquitinase UCH37; Q9Y5K5; purified proteasome/UCH37, Ub-AMC cleavage fluorescence; AID 588478; 0.33% of 330,000 active; inhibition, % (concentration not given with the values);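 active = mean inhibition over replicate wells above about 20%, limit read from the data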;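 also: 0% = compound-free wells with enzyme and 100% = wells lacking proteasome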
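Schedule: 30 min plus 25 min, room temperature / Material: human UCH37 within purified proteasomes / Technique: AMC fluorescence intensity at 355/460 nm / Buffer or medium: pH 7.4 Tris-HCl (50 mM) with ovalbumin, ATP-MgCl2, DTT / Controls: wells without proteasome as full block, compound-free enzyme plus substrate as uninhibited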
PAFAH2 FP inh: inhibitors of human PAFAH2. 0.99% of 340,000 active. recombinant PAFAH2, FP-rhodamine activity probe, fluorescence polarization. AID 492956. inhibition, % at 3.39 µM;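 active = inhibition above the mean over all tested compounds plus 3 SD, cut at about 30% in these data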;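 also: inhibitors block probe labeling of enzyme so polarization drops; 0% = enzyme with DMSO and 100% = wells lacking PAFAH2 protein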
GRIN3A LBD mod: modulators (binders) of human NR3A ligand-binding domain; NR3A LBD differential scanning fluorimetry, Tm shift; 0% = protein alone, 100% = glycine-bound protein; Tm shift relative to glycine control, % at 25 µM; 2.5% of 340,000 active;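 active = melting temperature shift of at least 10% of the positive control shift, at one fixed dose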
PAFAH2 confirm: PAFAH2 (human) inhibition, confirmed | inhibition, % at 3.39 µM | recombinant PAFAH2, FP-rhodamine activity probe, fluorescence polarization | 65% of 2,300 active | shares compounds with PAFAH2 FP inh;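 active = mean inhibition over three repeats above a set limit taken from the earlier primary screen, cut at about 30% in these data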;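 also: inhibitor blocks binding of rhodamine activity probe so polarization falls; 0% = enzyme with DMSO and 100% = wells lacking PAFAH2 protein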
Starred values were filed as active, the others as inactive; x = not tested or not shown.

SMILES | PAFAH1B2 FP inh | pPAFAH inh | PAFAH1B3 FP inh | UCH37 inh | PAFAH2 FP inh | GRIN3A LBD mod | PAFAH2 confirm
O=C(CNC(=O)/C(=C\c1ccccc1)NC(=O)c1ccc(Br)cc1)OCc1ccccc1 | 2 | 3 | 14 | 1 | 5 | -2 | x
O=C1CSC(=Nc2ccc(Cl)cc2)N1 | -1 | -2 | 10 | 3 | 2 | 0 | x
CCCc1nc2sc3c(c2c(=O)n1NC(=O)c1ccco1)CC(C)(C)OC3 | 2 | 1 | -1 | 2 | 1 | -1 | x
Cc1ccc(C(=O)OCC(=O)NCc2cccs2)cc1S(=O)(=O)N1CCOCC1 | -1 | 14 | 2 | -2 | 49* | 0 | 38*
O=C(Cn1cnc2c(nnn2-c2ccc(F)cc2)c1=O)N1CCCc2ccccc21 | -1 | 4 | 6 | 6 | 0 | 0 | x
COc1ccccc1N1CCN(N=Cc2ccc(C)o2)CC1 | x | x | x | 3 | x | x | x
CC1CCCC(NC(=O)COC(=O)c2n[nH]c3ccccc23)C1C (centres undefined) | 5 | -11 | 5 | -1 | 79* | -1 | 72*
CCOc1cc(C=NNC(=O)c2ccncc2)ccc1OC(=O)c1ccccc1 | x | x | x | 0 | x | x | x
CCCS(=O)(=O)c1c(S(=O)(=O)CCC)c2c(C(N)=O)cccn2c1C(=O)c1ccc(F)cc1 | 3 | 0 | 8 | 3 | 0 | -4 | x
COc1ccc(CCNC(=O)COC(=O)/C=C/c2cc(OC)ccc2OC)cc1 | 9 | 3 | 2 | -102 | 32* | 1 | 16
C(=C\c1ccco1)/c1nc2ccccc2[nH]1 | 3 | 18 | 3 | -32 | -1 | -1 | x
Cc1ccc(NC(=O)COC(=O)c2c(C)nn(-c3ccccc3)c2C)cc1 | -1 | 2 | 1 | 4 | 19 | -1 | x
CCOc1ccc(C(=O)NN=Cc2cc(Cl)ccc2[N+](=O)[O-])cc1 | x | x | x | 4 | x | x | x
COc1ccc(/C=C/C(=O)OCC(=O)NCc2ccccc2)cc1OC | 4 | 3 | 7 | -17 | 50* | 0 | 47*
COc1cccc(/C=C/C(=O)OCC(=O)Nc2ccc(Cl)c(S(=O)(=O)N(C)C)c2)c1OC | -3 | 7 | -3 | -11 | 82* | -7 | 73*
CCN(CC)C(=O)COc1ccc(C(C)=NNC(=O)c2ccccc2Br)cc1 | x | x | x | 2 | x | x | x
COc1ccc(C=NNC(=O)c2nc(Cl)c(Cl)c(N)c2Cl)cc1COc1ccc(F)cc1F | x | x | x | -231 | x | x | x
COc1cccc(NC(=O)COC(=O)/C=C/c2c(C)nn(-c3ccccc3)c2C)c1 | -9 | 2 | -3 | 1 | 78* | -14 | 80*
O=C(NN=Cc1ccc2c(c1)OCO2)C(=O)Nc1ccc2ccccc2c1 | x | x | x | 0 | x | x | x
CCCNC(=O)COC(=O)c1ccc(N2CCCC2)c([N+](=O)[O-])c1 | 6 | 5 | 17 | 4 | 65* | -3 | 51*
CN(C(=O)COC(=O)c1cc2ccccc2cc1O)C1CCCCC1 | 3 | 6 | 5 | 1 | 9 | 0 | x
O=C(COC(=O)c1ccc(Cl)c(S(=O)(=O)N2CCCC2)c1)NC1CCCC1 | 1 | 20 | 9 | 0 | 41* | 0 | 29
Cc1nc(C)c(C(=O)OCC(=O)NCc2ccccc2)s1 | 1 | 3 | 11 | 5 | 32* | -2 | 20
CC1(c2cccc(Br)c2)NC(=O)N(CC(=O)Nc2ccc3c(c2)OCCO3)C1=O (centres undefined) | 3 | 8 | 14 | 7 | 1 | 3 | x
CC1(C)CC(=NOC(=O)c2ccccc2)CC(C)(C)N1O | 6 | 3 | 8 | 2 | 33* | -2 | 32*
CCS(=O)(=O)N1Cc2ccccc2CC1C(=O)Nc1nnc(SCc2c(Cl)cccc2Cl)s1 (centres undefined) | 6 | 2 | -9 | 1 | 52* | 6 | 35*
O=C(NC(=S)NNC(=O)c1ccccc1O)c1ccco1 | 8 | 9 | 8 | 10 | 53* | -10 | 42*
